ChEMBL document CHEMBL1137753, “Insecticidal heterolignans--tubuline polymerization inhibitors with activity against chewing pests” (Bioorg Med Chem, 2009)
The source made the active and inactive calls. Unless noted, the rule behind the calls is not given here.

Experiments:
Spodoptera frugiperda [1] = experiment: Insecticidal activity against Spodoptera frugiperda larvae in disk of maize leaf at 500 g/ha treated as spray; assay type: functional, organism-based
Method in brief: (§1)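 The same acetone/DMF/emulsifier formulation, diluted in emulsifier-containing water, was sprayed onto maize leaf disks. Dried disks were infested with fall armyworm larvae and mortality was assessed after a set time. "+" denotes ≥80% larvae killed; n.a. denotes no larvae killed.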

Phaedon cochleariae [2] = experiment: Insecticidal activity against Phaedon cochleariae larvae in disk of Chinese cabbage leaf at 4 g/ha treated as spray; assay type: functional, organism-based
Method in brief: (§2)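 This was sprayed on Chinese cabbage leaf disks. Once dry, disks were infested with mustard beetle larvae and mortality was scored after a set time. "+" denotes ≥80% larvae killed; n.a. denotes none killed.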

CHO [3] = experiment: Cytotoxicity against CHO cells assessed as chromatin condensation after 24 hrs by fluorescence microscopy; assay type: cell-based, Cricetulus griseus; settings: chinese hamster
CHO [4] = experiment: Cytotoxicity against CHO cells assessed as chromatin condensation after 48 hrs by fluorescence microscopy; assay type: cell-based, Cricetulus griseus; settings: chinese hamster
Method in brief: (§3)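 Sf9 or CHO cells were seeded in chamber slides the day before treatment and exposed to compound for 48 h. They were then PBS-washed, fixed in ice-cold methanol for 10 min on ice, and rinsed with acetone. After rehydration in PBS, cells were stained with 2 µM DAPI for 30 min. Nuclei were examined by fluorescence microscopy (×40) for chromatin condensation or fragmentation.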

Sf9 [5] = experiment: Cytotoxicity against Spodoptera frugiperda Sf9 cells assessed as chromatin condensation at >10 ppm after 48 hrs by fluorescence microscopy; assay type: functional, cell-based
Method in brief: (§4)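 Sf9 cells seeded in 8-well slide chambers the day before, then exposed to compound for 48 h. After two PBS washes, cells were fixed in ice-cold methanol for 10 min on ice, given two short acetone washes, rehydrated in PBS and stained with Dapi (2 µM) for 30 min. Chromatin condensation/fragmentation scored by fluorescence microscopy with a x40 objective.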

Phaedon cochleariae [6] = experiment: Insecticidal activity against Phaedon cochleariae larvae in disk of Chinese cabbage leaf treated as spray; assay type: functional, organism-based
Spodoptera frugiperda [7] = experiment: Insecticidal activity against Spodoptera frugiperda larvae in disk of maize leaf treated as spray; assay type: functional, organism-based
Sf9 [8] = experiment: Cytotoxicity against Spodoptera frugiperda Sf9 cells assessed as chromatin condensation at 10 ppm after 48 hrs by fluorescence microscopy; assay type: functional, cell-based; method in brief: as §3
Sf9 [9] = experiment: Cytotoxicity against Spodoptera frugiperda Sf9 cells assessed as chromatin condensation at 0.14 ppm after 48 hrs by fluorescence microscopy; assay type: functional, cell-based; method in brief: as §4
Bos taurus = organism: Bos taurus; experiment: Inhibition of bovine tubulin polymerization
Method in brief: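 Tubulin (>99% pure, 300 µg/sample) was suspended at 4 °C in G-PEM buffer (80 mM PIPES, 2 mM MgCl2, 0.5 mM EGTA, 1.0 mM GTP, pH 6.9) plus 5% glycerol, with or without compound. Colchicine and taxol served as standards. Polymerization at 37 °C was followed as absorbance at 340 nm every 1 min for up to 60 min.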

Spodoptera frugiperda [10] = experiment: Insecticidal activity against Spodoptera frugiperda larvae in disk of maize leaf at 4 g/ha treated as spray; assay type: functional, organism-based; method in brief: as §1
Phaedon cochleariae [11] = experiment: Insecticidal activity against Phaedon cochleariae larvae in disk of Chinese cabbage leaf at 20 g/ha treated as spray; assay type: functional, organism-based; method in brief: as §2
Spodoptera frugiperda [12] = experiment: Insecticidal activity against Spodoptera frugiperda larvae in disk of maize leaf at 20 g/ha treated as spray; assay type: functional, organism-based
Method in brief: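 Maize leaf disks (Zea mays) were sprayed, allowed to dry, then populated with S. frugiperda larvae. Mortality was scored after the desired time; '+' means at least 80% of larvae killed, 'n.a.' means none killed.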

Phaedon cochleariae [13] = experiment: Insecticidal activity against Phaedon cochleariae larvae in disk of Chinese cabbage leaf at 500 g/ha treated as spray; assay type: functional, organism-based; method in brief: as §2
Sf9 [14] = experiment: Cytotoxicity against Spodoptera frugiperda Sf9 cells assessed as chromatin condensation at 1 ppm after 48 hrs by fluorescence microscopy; assay type: functional, cell-based; method in brief: as §3

COc1cc(OC)cc(C2C3=C(COC3=O)Nc3c(OC)cc(OC)cc32)c1 (centres undefined)
Activity (Spodoptera frugiperda [1]): Active
Activity (Phaedon cochleariae [2]): Active

COc1cc(OC)cc([C@@H]2C3=C(COC3=O)Nc3cc(OC)ccc32)c1
Activity (CHO [3]): Toxic
Activity (CHO [4]): Toxic
Activity (Sf9 [5]): Active

O=C1OCC2=C1C(c1ccccc1Cl)c1cc3c(cc1N2)OCO3 (centres undefined)
Activity (CHO [3]): Toxic
Activity (Phaedon cochleariae [6]): inactive
Activity (CHO [4]): Toxic
Activity (Spodoptera frugiperda [7]): inactive
Activity (Sf9 [8]): Active

COc1cc2c(c(OC)c1OC)-c1ccc(OC)c(=O)cc1[C@@H](NC(C)=O)CC2 [COLCHICINE]
Activity (Sf9 [9]): Active
inhibition (Bos taurus): Active
Activity (CHO [3]): Toxic
Activity (CHO [4]): Toxic

COc1cc(OC)cc(C2C3=C(COC3=O)Nc3c2ccc(OC)c3OC)c1 (centres undefined)
Activity (Sf9 [9]): Active
Activity (Spodoptera frugiperda [10]): Active
inhibition (Bos taurus): Active
Activity (CHO [3]): Toxic
Activity (CHO [4]): Toxic
Activity (Phaedon cochleariae [11]): Active

COc1cc(OC)cc(C2C3=C(COC3=O)Nc3cc4c(cc32)OCO4)c1 (centres undefined)
Activity (Spodoptera frugiperda [12]): Active
Activity (Phaedon cochleariae [11]): Active

COc1ccc2c(c1)NC1=C(C(=O)OC1)C2c1cc(OC)c(OC)c(OC)c1 (centres undefined)
Activity (Phaedon cochleariae [13]): Active
Activity (Spodoptera frugiperda [12]): Active

COc1cc(OC)cc(C2C3=C(COC3=O)Nc3cc(OC)c(OC)cc32)c1 (centres undefined)
Activity (Phaedon cochleariae [13]): Active
Activity (Sf9 [14]): Active
Activity (CHO [3]): Toxic
Activity (Spodoptera frugiperda [1]): Active
Activity (CHO [4]): Toxic

CCN1C2=C(C(=O)OC2)C(c2cc(OC)cc(OC)c2)c2cc3c(cc21)OCO3 (centres undefined)
Activity (Phaedon cochleariae [13]): Active
Activity (Sf9 [14]): Active
Activity (CHO [3]): Toxic
Activity (Spodoptera frugiperda [1]): Active
Activity (CHO [4]): Toxic
